Compound activity: PubChem, The Scripps Research Institute Molecular Screening Center
Most compounds without a hit are left out; they make up all but 2.9% or so of the library.
CHO-K1 Ca PAM = M1 PAM counterscreen hit in parental CHO-K1 cells | hit rate 0.02% among 360,000 | ATP EC20, Fluo-8 calcium fluorescence; 0% at ATP EC20, 100% at ATP max | activation, % at 3 µM;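 active = activation above the run cutoff, the mean activation of all test compounds plus 3 SD, cut at about 40% in these data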;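 note: peak over basal fluorescence ratio in a 140 s read after ATP addition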
OX1R antag-1 = human HCRTR1 antagonism | CHO/OX1R cells, Fluo-8 calcium fluorescence, orexin A | inhibition, % at 5 µM | hit rate 0.43% among 330,000;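 active = inhibition above its plate's threshold, mean inhibition of all tested compounds on the plate plus 3 SD, cut at about 37% in these data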;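 note: 0% = orexin A challenge wells and 100% = SB-334867-A antagonist wells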
Target sequence (O43613 whole entry, looked up): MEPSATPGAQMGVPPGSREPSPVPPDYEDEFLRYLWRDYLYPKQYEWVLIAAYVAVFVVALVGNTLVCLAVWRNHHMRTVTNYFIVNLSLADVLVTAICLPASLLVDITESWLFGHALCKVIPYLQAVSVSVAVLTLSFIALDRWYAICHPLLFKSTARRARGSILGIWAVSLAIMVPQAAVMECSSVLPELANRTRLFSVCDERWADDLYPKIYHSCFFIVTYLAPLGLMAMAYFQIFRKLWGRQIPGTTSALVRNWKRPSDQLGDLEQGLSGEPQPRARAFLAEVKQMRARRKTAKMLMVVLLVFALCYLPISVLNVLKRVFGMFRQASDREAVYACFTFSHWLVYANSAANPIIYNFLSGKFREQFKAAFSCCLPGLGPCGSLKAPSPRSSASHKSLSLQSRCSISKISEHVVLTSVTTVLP
OX1R antag-2 = OX1R (human) antagonism; OX1R-expressing cells, FRET antagonist read-out; inhibition, % at 6.6 µM; O43613; hit rate 1.8% among 330,000; in the data active = inhibition mostly above about 38%, no sharp cut-off; inactive = mostly below about 40%;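 note: 0% = agonist challenge alone and 100% = reference antagonist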
CHO parental Ca = signal in parental CHO cells, OX1R antagonist counter-screen | hit rate 0.63% among 330,000 | AID 463079 | inhibition, % at 5.6 µM | parental CHO-K1, ATP-induced calcium, Fluo-8 fluorescence;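 active = inhibition above that plate's mean sample inhibition plus 3 SD, cut at about 26% in these data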;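 note: 0% = ATP-challenged DMSO wells and 100% = DMSO wells without ATP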
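Test system: parental CHO cells; detection: calcium-sensitive Fluo-8 fluorescence; evaluation: percent inhibition of calcium signal; also added: ATP as calcium-mobilizing challenge; repeats: one well per compound; control set: ATP-challenged DMSO wells low, unchallenged DMSO wells high; compound: single nominal dose of 5.6 µM per compound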
M1 ag parental = M1 agonist counterscreen hit in parental CHO-K1 cells. hit rate 0.48% among 360,000. activation, % at 3 µM. AID 602248. Fluo-8 calcium fluorescence; scaled to maximal ATP response, vehicle zero; in the data active = activation above about 15%;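 note: untransfected CHO-K1 host cells lacking M1 receptor as counterscreen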
CHO-K1 Ca antag = M1 antagonist counterscreen hit in parental CHO-K1 cells; AID 602250; ATP-induced calcium, Fluo-8 fluorescence; hit rate 0.6% among 360,000; inhibition, % at 3 µM;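 active = inhibition above a per-plate cutoff, the plate's mean sample inhibition plus 3 SD, cut at about 24% in these data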;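 note: 0% = DMSO plus EC80 ATP and 100% = DMSO alone without ATP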
* marks the source's active call; other numbers are inactive results; nt = no result given.

SMILES | CHO-K1 Ca PAM | OX1R antag-1 | OX1R antag-2 | CHO parental Ca | M1 ag parental | CHO-K1 Ca antag
O=C(NCc1ccc(F)cc1)C1CCCN1S(=O)(=O)c1ccc(F)cc1 (centres undefined) | 22.6 | nt | nt | nt | 1.8 | -12.4
C#CCn1c(S(=O)(=O)Cc2ccc(OC)cc2)nc(-c2ccccc2)c1-c1ccccc1 | 12.0 | -7.8 | 57.6* | -22.8 | 0.4 | -11.0
O=C(NC(c1ccccc1)c1ccccc1)C1CCCO1 (centres undefined) | 5.2 | -1.6 | 23.2 | -4.2 | 20.8* | 3.8
O=C(c1[nH]c(C(F)(F)F)nc1-c1ccccc1)N1CCC2(CC1)C(=O)NCN2c1ccccc1 | 11.9 | nt | nt | nt | 0.5 | -13.1
CN1OC[C@@H]2CN(C(=O)CCc3ccccc3)[C@H](c3ccc(N4CCCCC4)cc3)C[C@@H]21 | -4.4 | nt | nt | nt | 0.0 | 16.8
C=CC(C)(O)CCCC(C)CCCC(C)CCCC(C)C (centres undefined) | -16.9 | -6.9 | 11.1 | -0.5 | 0.6 | 3.2
COc1ccc(NC(=O)CN2CCN(c3nc(-c4ccc(F)cc4)cs3)CC2)c(OC)c1 | 53.2* | -7.4 | 6.4 | -24.5 | 0.4 | -26.5
COc1ccc(CCN(C)C(=O)Cc2ccc(-c3ccccc3)cc2)cc1OC | -26.0 | -8.6 | 33.0 | 16.1 | 11.5 | 24.3*
CC(=O)NC1CCCc2c1cnn2-c1ccc(C(C)(C)C)cc1 (centres undefined) | 18.3 | -2.9 | 7.8 | 3.1 | 4.2 | -1.5
Nn1c(COc2cccc(Cl)c2)nc2ccccc2c1=O | 11.5 | -37.7 | 26.6 | -14.2 | 25.3* | 1.7
COc1ccc(-c2ccc(C(=O)NCc3ccncc3)c3occc23)c(C)c1 | -12.7 | nt | nt | nt | 10.6 | 41.8*
O=C(COc1ccc2ccccc2c1)N1CCN(c2ccccc2O)CC1 | -6.1 | -8.3 | 17.4 | -16.9 | 0.5 | 23.7*
CC(=O)c1nn(-c2ccccc2)cc1C(=O)c1ccc(Br)cc1 | 11.5 | 9.5 | 11.3 | 40.2* | 0.1 | -1.5
O=C(Nc1ccccc1)N1CCN(c2nc(-c3ccccc3)ns2)CC1 | -24.9 | -3.8 | 8.4 | -0.8 | 10.1 | 18.0
COc1ccc(NC(=O)N2CCC(C(=O)c3ccc(F)cc3)CC2)cc1 | 15.1 | -17.1 | 16.1 | -8.5 | 0.1 | 0.2
C[n+]1c2n(c3ccccc31)N=C(c1ccc(Cl)cc1)CS2 | 17.7 | -28.9 | 21.0 | -21.3 | 0.1 | -0.3
Cc1ccc(CCC(=O)Nc2ccc(N(C)C)cc2)o1 | 11.0 | 0.3 | 32.0 | -2.0 | 0.0 | -4.9
CCC(=O)N1CCc2cc(S(=O)(=O)NCCC(=O)NC3CCCCCC3)ccc21 | 8.5 | -19.3 | 10.2 | -15.2 | 6.1 | -12.3
O=[N+]([O-])c1ccc(/C=N/Nc2ccc3ccccc3c2)o1 | 5.0 | 36.7 | 29.9 | 42.5* | 12.0 | 22.7
Cc1ccc(CC(=O)Nc2ccccc2-c2ccccc2)cc1C | -14.1 | -32.1 | 31.1 | -25.6 | -0.8 | 24.7*
CC1=C(C)/C(=N\OS(=O)(=O)c2ccccc2)C=CC1=O | -2.7 | 74.4* | 149.5* | 65.4* | 9.3 | 37.0*
Cc1ccc2c(c1)nnn2C1CCN(S(=O)(=O)c2ccc3ccccc3c2)CC1 | -4.4 | -9.6 | 3.3 | -19.2 | -0.2 | 6.3
CC(O)c1c(-c2ccccc2)nn(C)c1Cl (centres undefined) | -13.1 | -4.6 | -1.0 | -5.6 | -0.5 | 27.9*
COC(=O)C(=Cc1ccccc1[N+](=O)[O-])C(=O)OC | 20.2 | -12.8 | 8.9 | -5.9 | 2.8 | -14.5
NC(Cc1ccc(C(F)(F)F)cc1)c1csc(Nc2nccc(C(F)(F)F)n2)n1 (centres undefined) | 21.9 | nt | nt | nt | 3.0 | -7.9
SMILES | CHO-K1 Ca PAM | OX1R antag-1 | OX1R antag-2 | CHO parental Ca | M1 ag parental | CHO-K1 Ca antag
CCCCCCCCC(=O)NNC(=O)c1c(O)c2ccccc2n(CCC)c1=O | 24.3 | -12.9 | 16.4 | 33.6* | 0.3 | -6.1
COc1ccc(C(=O)NCCCNc2nc3cc(C)cc(C)c3cc2C#N)cc1 | 0.4 | nt | nt | nt | 0.8 | -7.4
CCCC1C2C(=O)N(c3ccc(OC)cc3)C(=O)C2ON1c1ccccc1 (centres undefined) | -3.5 | -26.1 | 11.5 | -8.8 | 0.1 | 0.8
CCc1ccc(-c2cnc3nc[nH]c(=O)c3n2)cc1 | 4.7 | -9.0 | 43.5* | -9.9 | -0.3 | -4.0
COc1cc(/C=C2\CCCc3c2nc2ccccc2c3C(=O)O)cc([N+](=O)[O-])c1O | 0.9 | -0.9 | 59.2 | -5.7 | 0.5 | -10.1
Nc1ccc2nc3c(=O)n(CCc4ccccc4)c(=O)[nH]c3nc2c1 | -3.6 | 41.5* | 19.0 | 35.5* | 52.7* | 16.2
O=C(NCCN1CCCC1)c1ccccc1Cl | 9.8 | 11.8 | 12.1 | -12.6 | 7.8 | -3.8
COc1ccc(-c2nc(CSCC(=O)NCc3ccc4c(c3)OCO4)c(C)o2)cc1OC | 31.1 | -17.2 | 34.7 | -14.0 | 1.1 | -11.8
Cc1cc(N2CCC(C(=O)Nc3ccc(F)cc3)CC2)nc(-c2ccccc2)n1 | 7.3 | -13.2 | 22.1 | -8.2 | 2.2 | -0.9
Cc1ccc2nc(N/N=C\c3ccc([N+](=O)[O-])o3)nc(-c3ccccc3)c2c1 | 2.4 | -11.7 | -0.1 | -14.4 | 2.6 | -2.3
O=C(N=Nc1c(O)[nH]c2ccccc12)c1cc(NS(=O)(=O)c2cccs2)cc(NS(=O)(=O)c2cccs2)c1 | 12.4 | -0.7 | 13.8 | 9.6 | 2.1 | -16.7
Cc1nc2ccc(S(=O)(=O)Nc3cccc(-c4nc5cccnc5s4)c3C)cc2s1 | 0.4 | -10.4 | 25.5 | 31.8* | 10.4 | 3.1
COc1ccc(NC(=O)c2cc(-c3ccccc3O)n[nH]2)cc1Cl | 0.5 | nt | nt | nt | 3.6 | -11.9
Cc1c(CCOC(=O)c2cc([N+](=O)[O-])cc([N+](=O)[O-])c2)sc[n+]1CC(=O)c1ccccc1 | 10.2 | -16.4 | 26.2 | -23.3 | 0.5 | -14.1
O=C(Cc1cccs1)Nn1c(Cc2cccs2)nc2ccccc2c1=O | -12.9 | -6.0 | 3.4 | -11.2 | 0.1 | 30.1*
CCN(CC)S(=O)(=O)c1cccc(NC(=O)COC(=O)c2cc(=O)c3ccccc3o2)c1 | 16.1 | -17.3 | 8.3 | -13.4 | 0.4 | -3.2
O=C(NC(c1cccnc1)C(F)(F)F)c1cc(COc2ccc3c(c2)CCCC3)on1 (centres undefined) | -24.9 | 18.7 | 9.9 | 41.6* | 7.5 | 27.2*
COc1cccc(C2CC(c3cccs3)=NN2C(=O)CSC2=NN3CCCC(=O)N=C3S2)c1OC (centres undefined) | -2.5 | -32.1 | 6.5 | -11.7 | 1.1 | 24.5*
O=C(C1CCCN(c2ncnc3c2nc2n3CCCCC2)C1)N1CCN(c2ccc(Cl)cc2)CC1 (centres undefined) | 18.9 | -18.6 | 5.5 | -11.1 | 5.6 | 8.2
